For 5 molecules, EC50, Activity and solubility results are on record in ChEMBL document CHEMBL4371088, “Analysis of chain length, substitution patterns, and unsaturation of AM-404 derivatives as 20S proteasome stimulators” (Bioorg Med Chem Lett, 2019).

In one data set the target is 20S proteasome. Description: Stimulation of human 20S proteasome using 11 amino acid FRET peptide as substrate measured every 2 mins over 1 hr by FRET assay. It is filed as protein-complex assay. In a few lines: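 Purified human 20S core particle is incubated with an 11-residue reporter peptide carrying a FRET pair, with or without stimulator. The peptide hydrolysis rate is calculated and expressed as percent increase over the basal (unstimulated) rate. EC50 comes from concentration-response curves.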

Data set [1] deals with 20S proteasome (Homo sapiens) (UniProt P49721+P20618+P28074+P28062+P28065+P28072+P25786+P25787+P25788+P25789+P28066+P60900+O14818+Q8TAA3+P40306+A5LHX3+P49720+P28070+Q99436). Kind of data set: Stimulation of human 20S proteasome at EC50 using 11 amino acid FRET peptide as substrate measured every 2 mins over 1 hr by FRET assay relative to control. It is filed as protein-complex assay. The essentials: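 Purified human 20S core particle incubated with an 11-residue reporter peptide carrying a FRET pair. Hydrolysis rate of the peptide is calculated with and without stimulator and expressed as percent increase over basal hydrolysis.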

Data set [2] concerns HEK-293T. Kind of data set: Cytotoxicity against HEK293T cells up to 50 uM after 16 hrs by Celltiter-Glo luminescence assay. It is filed as cell-based. Particulars: human. The essentials:
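HEK-293T cells exposed for 16 hrs to varying concentrations of stimulator before toxicity was assessed.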
A general note: Cellular ATP, detected with luciferase, serves as a proxy for viable cell number.

The subject of data set [3] is HEK-293T. Kind of data set: Cytotoxicity against HEK293T cells at 25 to 50 uM after 24 hrs by LDH assay. The note with it: human.
Data set [4] in a line: Solubility of the compound in DMSO. It is filed as physicochemical.

Each structure is given as a SMILES string.

For orientation: EC50 means the concentration that produces a half-maximal response. A lower EC50 goes with a more potent agent. The molecule `CCCCCCCC/C=C\CCCCC/C=C/C(=O)Nc1ccc(O)cc1` returned an EC50 at 20S proteasome of 24 µM. For the same molecule, the Activity in data set [1] is 500%; in the data set on HEK-293T [2] it was “Non-Toxic”; in the data set with HEK-293T [3], “Non-Toxic”.
Consider `CCCCCC/C=C\CCCCC/C=C/C(=O)O`, for which, in data set [4], the solubility result is “Insoluble”.
On the same count and under the same terms, in the case of `CCCCCCCC/C=C\CCCCC/C=C/C(=O)O` it was “Insoluble”.
On to `CCCCC/C=C\C/C=C\C/C=C\C/C=C\CCCC(=O)Nc1ccc(O)cc1`, for which, at 20S proteasome, the EC50 stood at 28 µM. The values for the Activity (in data set [1]; in the data set on HEK-293T [2]; in the data set on HEK-293T [3]) were 1000%, “Toxic” and “Non-Toxic”, respectively.
On 20S proteasome, `CCCCCCCC/C=C\CCCCCCCC(=O)Nc1ccc(O)cc1` yielded an EC50 of 35 µM. Moreover, the Activity in data set [1] was 400%; in the data set on HEK-293T [2] it was “Non-Toxic”; with HEK-293T [3], “Non-Toxic”.
